Source: ChEMBL document CHEMBL2331363, “Synthesis of a 2,4,6-trisubstituted 5-cyano-pyrimidine library and evaluation of its immunosuppressive activity in a Mixed Lymphocyte Reaction assay” (Bioorg Med Chem, 2013)

What was measured:
[1] = Immunosuppressive activity in human RPMI1788 cells cocultured with human PBMC assessed as inhibition of [3H]thymidine incorporation incubated for 6 days prior to [3H]thymidine addition measured after 18 hrs by liquid scintillation counting; type: functional, cell-based; details: RPMI-1788
Summary of the method: (§1)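 Effector PBMCs from heparinized healthy-donor blood were isolated over Lymphoprep and held at 1.2 × 10⁶ cells/mL in RPMI-1640 with 10% heat-inactivated FCS. Mitomycin-treated stimulator cells were at 0.45 × 10⁶ cells/mL. Cells were mixed with diluted compound and cultured at 37 °C, 5% CO₂. (methyl-³H)thymidine was added for the final 18 h, and filter-harvested cpm were counted by scintillation. Compounds were screened at one concentration, then dose-response IC₅₀ was determined. Values are means of two independent experiments.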

[2] = Immunosuppressive activity in human RPMI1788 cells cocultured with human PBMC assessed as inhibition of [3H]thymidine incorporation at 10 uM incubated for 6 days prior to [3H]thymidine addition measured after 18 hrs by liquid scintillation counting; type: functional; details: RPMI-1788; summary of the method: as §1
[3] = Growth inhibition of human Jurkat T cells at 10 uM after 48 hrs by WST1 assay; type: cell-based
Summary of the method: (§2)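 Jurkat T cells were seeded at 5.10⁴ cells per well and exposed to serial compound dilutions for 48 h at 37 °C and 5% CO₂. Part of the medium was removed, WST-1 tetrazolium salt was added, and cells were incubated further. Absorbance was read at 450 nm. Results are % cytotoxicity at each concentration, with CC₅₀ calculated.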

[4] = Cytotoxicity against human Jurkat T cells after 48 hrs by WST1 assay; type: cell-based; summary of the method: as §2

Row | SMILES | IC50 [1] | inhibition at 10 µM [2] | inhibition at 48 h, 10 µM [3] | CC50 at 48 h [4]
1 | N#Cc1c(-c2ccc(Cl)cc2)nc(Nc2ccccc2)[nH]c1=O | > 10 µM | 8% | – | –
2 | CCCOc1nc(Nc2ccc(Cl)cc2)nc(-c2ccccc2)c1C#N | > 10 µM | 44% | – | –
3 | CC(C)Nc1nc(Nc2ccc(Cl)cc2)nc(-c2ccc(Cl)cc2)c1C#N | > 10 µM | 0% | – | –
4 | N#Cc1c(-c2ccc(Cl)cc2)nc(Nc2cccc(F)c2)[nH]c1=O | > 10 µM | 0% | – | –
5 | COc1ccc(-c2nc(SCc3ccccc3)nc(N3CCC(Cc4ccccc4)CC3)c2C#N)cc1 | > 10 µM | 31% | – | –
6 | N#Cc1c(OCc2ccccc2)nc(Nc2ccc(Cl)cc2)nc1-c1ccc(Cl)cc1 | > 10 µM | 26% | – | –
7 | COc1ccc(-c2nc(Nc3ccc(Cl)cc3)[nH]c(=O)c2C#N)cc1 | > 10 µM | 0% | – | –
8 | Cn1c(SCc2ccccc2)nc(-c2cccc(Cl)c2)c(C#N)c1=O | > 10 µM | 7% | – | –
9 | COc1ccc(-c2nc(SCc3ccccc3)nc(N3CCC(C)CC3)c2C#N)cc1 | > 10 µM | 35% | – | –
10 | Cn1c(SCc2ccccc2)nc(-c2ccc(Cl)cc2)c(C#N)c1=O | > 10 µM | 0% | – | –
11 | COc1ccc(-c2nc(SCc3ccccc3)nc(N3CCC(c4ccccc4)CC3)c2C#N)cc1 | > 10 µM | 31% | – | –
12 | Cc1ccc(Nc2nc(-c3ccc(Cl)cc3)c(C#N)c(N3CCCCC3)n2)cc1 | > 10 µM | 0% | – | –
13 | N#Cc1c(-c2cccc(Cl)c2)nc(SCc2ccccc2)nc1N1CCOCC1 | 5.5 µM | 80% | 15% | > 10 µM
14 | COc1ccc(-c2nc(SCc3ccccc3)nc(N3CCC(C(=O)c4ccccc4)CC3)c2C#N)cc1 | 2.1 µM | 63% | 2% | > 10 µM
15 | CCOc1nc(SCc2ccccc2)nc(-c2ccc(Cl)cc2)c1C#N | > 10 µM | 13% | – | –
16 | N#Cc1c(-c2ccc(Cl)cc2)nc(Nc2ccc(Cl)cc2)nc1N1CCOCC1 | > 10 µM | 45% | – | –
17 | COc1ccc(-c2nc(SCc3ccccc3)nc(NCCc3ccccc3)c2C#N)cc1 | > 10 µM | 11% | – | –
18 | N#Cc1c(-c2ccccc2)nc(Nc2ccc(Cl)cc2)[nH]c1=O | > 10 µM | 0% | – | –
19 | C=CCSc1nc(-c2ccc(OC)cc2)c(C#N)c(N2CCOCC2)n1 | 3.4 µM | 82% | 5% | > 10 µM
20 | CCOc1nc(SCc2ccccc2)nc(-c2cccc(Cl)c2)c1C#N | > 10 µM | 10% | – | –
21 | N#Cc1c(-c2ccc(Cl)cc2)nc(SCc2ccccc2)nc1N1CCC(C(=O)c2ccccc2)CC1 | 9.8 µM | 55% | 6% | > 10 µM
22 | N#Cc1c(-c2ccc(Cl)cc2)nc(SCc2ccccc2)nc1N1CCC(Cc2ccccc2)CC1 | > 10 µM | 17% | – | –
23 | COc1ccc(-c2nc(SCc3ccc(Br)cc3)nc(N3CCOCC3)c2C#N)cc1 | > 10 µM | 36% | – | –
24 | CCOc1nc(Nc2ccc(Cl)cc2)nc(-c2ccc(Cl)cc2)c1C#N | > 10 µM | 0% | – | –
25 | N#Cc1c(-c2ccc(Cl)cc2)nc(SCc2ccccc2)nc1N1CCOCC1 | 8.3 µM | 63% | 5% | > 10 µM
26 | COc1ccc(-c2nc(SCc3ccccc3)nc(N3CCSCC3)c2C#N)cc1 | > 10 µM | 13% | – | –
27 | Cc1ccc(Nc2nc(-c3ccc(Cl)cc3)c(C#N)c(=O)[nH]2)cc1 | > 10 µM | 20% | – | –

Row | SMILES | IC50 [1] | inhibition at 10 µM [2] | inhibition at 48 h, 10 µM [3] | CC50 at 48 h [4]
28 | N#Cc1c(NC2CCCCC2)nc(Nc2ccc(Cl)cc2)nc1-c1ccc(Cl)cc1 | > 10 µM | 1% | – | –
29 | N#Cc1c(-c2ccccc2)nc(Nc2ccc(Cl)cc2)nc1N1CCCCC1 | 6.2 µM | 70% | 9% | > 10 µM
30 | N#Cc1c(-c2ccc(Cl)cc2)nc(SCc2ccccc2)nc1N1CCC(C(N)=O)CC1 | 6.4 µM | 57% | 19% | > 10 µM
31 | N#Cc1c(-c2ccc(Cl)cc2)nc(SCc2ccccc2)n(Cc2ccccc2)c1=O | > 10 µM | 14% | – | –
32 | CCCCSc1nc(-c2ccc(OC)cc2)c(C#N)c(N2CCOCC2)n1 | 2.3 µM | 67% | 13% | > 10 µM
33 | COc1nc(SCc2ccccc2)nc(-c2ccc(Cl)cc2)c1C#N | > 10 µM | 10% | – | –
34 | N#Cc1c(-c2cccc(Cl)c2)nc(Nc2ccc(Cl)cc2)[nH]c1=O | > 10 µM | 14% | – | –
35 | N#Cc1c(-c2ccc(Cl)cc2)nc(Nc2ccc(Cl)cc2)nc1N1CCCCC1 | > 10 µM | 15% | – | –
36 | N#Cc1c(NC2CCCCC2)nc(SCc2ccccc2)nc1-c1ccc(Cl)cc1 | 6.4 µM | 56% | 0% | > 10 µM
37 | CCn1c(SCc2ccccc2)nc(-c2ccc(OC)cc2)c(C#N)c1=O | > 10 µM | 12% | – | –
38 | N#Cc1c(OCc2ccccc2)nc(SCc2ccccc2)nc1-c1ccc(Cl)cc1 | > 10 µM | 22% | – | –
39 | CC(C)Nc1nc(Nc2ccc(Cl)cc2)nc(-c2ccccc2)c1C#N | 5.7 µM | 72% | – | –
40 | COc1ccc(-c2nc(SCc3ccccc3)nc(NCc3cccs3)c2C#N)cc1 | 5 µM | 65% | 13% | > 10 µM
41 | N#Cc1c(-c2ccc(Cl)cc2)nc(Nc2ccc(Cl)cc2)[nH]c1=O | > 10 µM | 18% | – | –
42 | CCn1c(SCc2ccccc2)nc(-c2ccc(Cl)cc2)c(C#N)c1=O | > 10 µM | 5% | – | –
43 | COc1nc(Nc2ccc(Cl)cc2)nc(-c2ccc(Cl)cc2)c1C#N | > 10 µM | 0% | – | –
44 | COc1ccc(-c2nc(SCc3ccccc3)nc(NCc3ccccc3)c2C#N)cc1 | 2.5 µM | 73% | 5% | > 10 µM
45 | COc1ccc(-c2nc(SC)nc(N3CCOCC3)c2C#N)cc1 | 4.9 µM | 80% | 6% | > 10 µM
46 | COc1ccc(-c2nc(SCc3ccccc3)n(C)c(=O)c2C#N)cc1 | > 10 µM | 5% | – | –
47 | CCCn1c(SCc2ccccc2)nc(-c2cccc(Cl)c2)c(C#N)c1=O | > 10 µM | 9% | – | –
48 | COc1ccc(-c2nc(SCCc3ccccc3)nc(N3CCOCC3)c2C#N)cc1 | 3.9 µM | 62% | 9% | > 10 µM
49 | CCOc1nc(Nc2ccc(Cl)cc2)nc(-c2ccccc2)c1C#N | > 10 µM | 38% | – | –
50 | CCOc1nc(SCc2ccccc2)nc(-c2ccc(OC)cc2)c1C#N | > 10 µM | 46% | – | –
51 | CCc1cccc(Nc2nc(-c3ccc(Cl)cc3)c(C#N)c(=O)[nH]2)c1 | > 10 µM | 33% | – | –
52 | Cc1ccc(Nc2nc(-c3ccccc3)c(C#N)c(=O)[nH]2)cc1 | > 10 µM | 11% | – | –
53 | CC(C)Nc1nc(SCc2ccccc2)nc(-c2ccc(Cl)cc2)c1C#N | > 10 µM | 48% | – | –
54 | N#Cc1c(-c2ccc(Cl)cc2)nc(SCc2ccccc2)nc1N1CCCC(C(N)=O)C1 (centres undefined) | > 10 µM | 64% | – | –
